High-throughput results (PubChem BioAssay)
Calb FLC = affects C. albicans growth with fluconazole; C. albicans CaCi-2 (fluconazole-resistant clinical isolate) + fluconazole, Alamar Blue growth, 48 h; growth inhibition, % (test concentration not listed); 0.57% of 300,000 active; AID 1979;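 active = growth inhibition above about 58% in most replicates, limit read from the data, passing the limit was not always enough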;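 note: all wells also contain fluconazole at 8 µg/ml as a sub-toxic cotreatment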
Lmaj promast = inhibitors of Leishmania major promastigote growth; 9% of 200,000 active; AID 1063; Leishmania major promastigotes, resazurin fluorescence viability; inhibition, % at 10 µM; in the data active = inhibition above about 50%;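 note: promastigotes grown with compound for 44 hours at 28 °C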
PolyA inh = blocks polyadenylation in yeast reporter cells | S. cerevisiae SKY197-pL101 polyadenylation reporter, beta-gal luminescence; efflux-impaired pdr1/pdr3 knockout yeast; score 100 = 6 SD above DMSO | activity score, % at 12 µM | 0.02% of 300,000 active;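 active = lowest replicate activity score at least 50, where 100 means six control SD above control mean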;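 note: yeast exposed to compound for 9 h at 30 °C; higher score means more reporter readthrough which indicates perturbed polyadenylation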
T cruzi repl = blocks replication of Trypanosoma cruzi. T. cruzi beta-gal in NIH3T3, luminescence, 90 h. inhibition, % (concentration not given with the values). 1.4% of 300,000 active. AID 1885;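 active = mean inhibition across valid replicates above about 55%, limit read from the data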;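 note: signal also drops with host cell toxicity which is not excluded here; higher percent means less beta-gal luminescence so fewer parasites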
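System: NIH/3T3 fibroblasts plus reporter T. cruzi. Medium: DMEM plus 2% FBS. Probe or stimulus: 5000 reporter trypomastigotes per well. Compound: single 50 nL compound addition per well in DMSO. Incubation: co-culture of at least 90 h after 3 h attachment. Detection: GalScreen β-gal luminescence, detergent lysis, 60 min. Evaluation: parasite load inhibition, %.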
NALP1 yeast inh = NALP1 inhibition; S. cerevisiae NALP1/ASC/caspase-1 growth, X-gal OD620, 72 h; inhibition, % at 10 µM; 0.61% of 280,000 active; AID 2071; in the data active = inhibition mostly above about 24%, no sharp cut-off; inactive = mostly below about 32%
NALP3 yeast inh = NALP3 inhibition in yeast | Yeast reconstituted NLRP3/ASC/caspase-1, beta-gal luminescence, 24 h | inhibition, % at 10 µM | 0.39% of 330,000 active | AID 2825;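 active = inhibition of 50% or more; inactive = inhibition below 50%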
Hits are given with their value; . = inactive; ? = inconclusive; / = no result given. The entries come from a sample that favours hits as a whole.

SMILES	Calb FLC	Lmaj promast	PolyA inh	T cruzi repl	NALP1 yeast inh	NALP3 yeast inh
COCCN(CC(=O)NC1CCCCC1)C(=O)CSc1nc2ccccc2o1	.	.	.	.	.	.
CCc1noc(C)c1C(=O)OCC(=O)c1ccccc1OC	.	/	.	.	.	.
CCOC(=O)c1cc(S(=O)(=O)N2CCC(C)CC2)cn1C	.	/	.	.	.	.
CC(O)CN(Cc1cccc(Cl)c1)CC(C)O (stereo not given)	.	.	/	.	.	.
COc1ccc(-n2c3c(cc(C(=O)NNc4ccccc4)c2=O)C(=O)CC(C)(C)C3)cc1	.	60	.	.	.	.
O=S(=O)(Nc1cccc(-c2cn3cccnc3n2)c1)c1ccccc1	.	88	.	.	.	.
NS(=O)(=O)c1ccc(CNC(=O)CCCSc2ccccc2)cc1	.	/	.	.	.	.
Cc1cc(/C=N/NC(N)=S)c(C)n1-c1cccc(Cl)c1	104.0	94.2	.	73.3	.	.
Cc1cc(NC(=O)c2cc(-c3cccnc3)nc3c(C)c(C)ccc23)no1	.	.	.	.	.	.
CC(=O)CSc1nc2ccc(Nc3nc(N4CCOCC4)nc(N4CCOCC4)n3)cc2s1	.	64.4	.	.	.	.
Cn1c2ccccc2c2cc(/C=N/NC(=O)c3ccc(O)cc3O)ccc21	.	/	.	.	.	.
Cc1ccccc1NC(=O)CSc1nnc(-c2ccco2)n1N	.	/	.	.	/	.
COC(=O)c1cc(OC)c(OC)cc1NC(=S)N1CCOCC1	.	/	.	.	.	.
O=[N+]([O-])c1cccc(OCC(O)CN2CCN(S(=O)(=O)c3cc(Cl)ccc3Cl)CC2)c1 (stereo not given)	.	/	.	.	.	.
CN1C(=O)/C(=C/c2ccccc2OCc2ccccc2F)NC1=S	.	62	.	.	.	.
c1cncc(CNc2cccc(-c3nc4ccccc4[nH]3)c2)c1	.	67	.	.	.	.
OC(COc1c(Cl)cc(Cl)cc1Cl)CN1CCCCC1 (stereo not given)	.	96.7	.	.	.	.
CCc1ccccc1NC(=O)c1ccc(NCCc2ccccc2)c([N+](=O)[O-])c1	.	67.4	.	.	.	.
O=C(Nc1ccccc1)c1cccc(N2C(=O)CCC2=O)c1	.	.	.	.	.	.
CCOC(=O)Nc1cc(NC(=O)OCC)c(C)nc1C	.	/	.	.	.	.
CCN(c1ccccc1)S(=O)(=O)c1ccc2c(c1)N(C(C)=O)CCO2	.	/	.	.	.	.
CCN1CCN(CCOc2ccc(Cl)cc2)CC1	.	78.1	.	66.9	.	.
C[C@H](CO)N1C[C@H](C)[C@@H](CN(C)C(=O)Nc2ccc(C(F)(F)F)cc2)Oc2c(NC(=O)CCC(F)(F)F)cccc2C1=O	/	/	/	/	/	.
NC(=O)/C(=C\c1ccccc1)NC(=O)/C=C/c1ccccc1	.	.	.	.	.	.
COc1cc2[nH]c3ccccc3c2cc1C	.	/	.	.	22.1	.
SMILES	Calb FLC	Lmaj promast	PolyA inh	T cruzi repl	NALP1 yeast inh	NALP3 yeast inh
O=c1[nH]c2cc3c(cc2cc1C(c1nnnn1Cc1ccccc1)N1CCN2CCCC2C1)OCCO3 (stereo not given)	.	.	.	.	29	.
Cc1ncc(CN2CCN(CCc3ccccc3)C(CCO)C2)s1 (stereo not given)	.	63.5	.	.	.	.
CC(=O)NC(Cc1ccc(F)c(F)c1)C(=O)NC1CCN(C(=O)c2ccc(Cl)cc2)CC1 (stereo not given)	.	/	.	.	32	.
COc1ccc2nc(SCC(=O)c3c(N)n(C4CC4)c(=O)[nH]c3=O)[nH]c2c1	/	/	/	/	/	.
NC(=O)CSc1nc2sc3c(c2c2ncnn12)CCCC3	.	.	.	.	.	.
N=c1c(-c2nc3ccccc3[nH]2)cc(C(=O)c2ccco2)nn1-c1ccccc1	.	100	.	.	.	.
Cn1nnnc1SCCNCc1ccccc1OCc1ccccc1	.	.	.	.	.	.
NS(=O)(=O)c1ccc(CNC(=O)C2(c3ccc(Cl)cc3)CC2)cc1	.	85.4	.	.	.	.
O=C(CN1CCN(C2CCCCC2)CC1)Nc1ccccc1-c1ccccc1	.	59	.	.	.	.
O=C(CN(C(=O)CSc1nc2ccccc2o1)c1ccccc1F)NC1CCCCC1	.	65	.	.	.	.
CCN(CC)c1ccc2cc(S(=O)(=O)c3ccc(C)cc3)c(=O)oc2c1	101	96	.	.	.	.
O=C(O)CC(C(=O)Nc1ccc(F)cc1)C1CCCO1 (stereo not given)	.	/	.	.	/	.
CC(C)(C)c1ccc(-c2nc3c(C#N)c(-c4ccc5c(c4)OCO5)ccn3n2)cc1	?	.	.	63.9	.	.
COc1ccc(C(=O)COC(=O)CNC(=O)c2ccccc2)cc1F	/	/	/	/	/	.
Cc1csc(SCC(=O)Nc2cc(C(N)=O)cc(C(N)=O)c2)n1	/	/	/	/	/	.
CCOC(=O)c1sc2nc(CN3CCCCC3)nc(Cl)c2c1C	.	.	.	.	.	.
N#C/C(C(=O)Nc1ccc(Cl)cc1)=C(/S)Nc1ccccc1	.	/	.	79.0	.	.
COc1ccccc1C1c2c(C)nn(-c3ccccc3)c2NC(=O)C1NC(=O)c1ccccc1 (stereo not given)	.	75.5	.	.	.	.
Cc1cc(C)c(OCCCCCNCCO)c(C)c1	.	90	.	.	.	.
O=C(c1ccccc1)[C@@H]1[C@@H](C(=O)c2ccc(F)cc2)[C@@]2(C(=O)Nc3ccccc32)[C@H]2c3ccccc3C=CN12	.	74	.	.	.	.
CC(C)[C@H]1CC[C@@H](C)C(C(=O)c2ccccc2)C1=O (stereo not given in full)	.	.	.	.	.	.
Cc1nn(CC(C)C)c(Cl)c1C(=O)N(C)CC(=O)Nc1c(Cl)cccc1Cl	.	/	.	.	.	.
COc1cccc(NC(=O)CN(C)S(=O)(=O)/C=C/c2ccccc2)c1	/	/	/	/	/	.
Cc1[nH]n(-c2ncc(-c3ccc(Cl)cc3)s2)c(=O)c1C(c1ccc(Cl)cc1)C(C#N)C#N (stereo not given)	.	99	.	.	.	.
COC(=O)c1cc2c(ccn2-c2ccc(F)cc2)n1Cc1ccc(OC(C)=O)cc1	.	93.0	.	57.7	.	.
SMILES	Calb FLC	Lmaj promast	PolyA inh	T cruzi repl	NALP1 yeast inh	NALP3 yeast inh
Cc1cccc(C(=O)Nc2nnc(SCC(=O)Nc3ccc4c(c3)oc3ccccc34)s2)c1	.	.	.	.	.	.
S=C(NCc1ccc(Cl)cc1)NC1CCN(Cc2ccccc2)CC1	.	80	.	60	.	.
N#Cc1ccc(OCC(=O)N2CCCC2=O)cc1	/	/	/	/	/	.
Cc1sc2ncnc(N3CCC(C(=O)N(C)CC(=O)Nc4ccccc4Cl)CC3)c2c1C	.	/	.	.	.	.
CCCCN(C)Cc1c(C)[nH]c2c(Cl)cccc2c1=O	.	100	.	60	.	.
CCOc1ccc(NC(=O)c2c(NC(=O)CNCCN3CCOCC3)sc3c2CCC3)cc1	.	/	.	61	.	.
